Results on one molecule are retold here after ChEMBL document CHEMBL4765243, “Discovery of Novel Bromophenol-Thiosemicarbazone Hybrids as Potent Selective Inhibitors of Poly(ADP-ribose) Polymerase-1 (PARP-1) for Use in Cancer” (J Med Chem, 2019).

Active and inactive are the calls of the source. The rule behind the calls is not given here.

Data set [1] is described as follows: Subacute toxicity in SPF Kunming mouse assessed as change in heart at 1000 mg/kg, po administered for 14 days by H and E staining based microscopic analysis. The class given is organism-based. The conditions noted are these: in vivo, 336 h, time 14 day. In outline: (§1)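 Twenty SPF Kunming mice (18 - 22 g), half male and half female, randomised into 2 groups of 5 males + 5 females. Treated group dosed orally at 1000 mg/kg once daily for 14 days. Death, clinical signs and body weight monitored. After 14 days: isoflurane anaesthesia, decapitation, tissues collected for H&E histology.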

A short description of data set [2]: Cmax in Sprague-Dawley rat at 2 mg/kg, iv by LC/MS/MS analysis. In kind it is ADME, organism-based. Also noted: route intravenous, dose 2 mg/kg. The conditions noted are these: in vivo. In a few lines: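 Male Sprague-Dawley rats, 4 per group, dosed once orally at 10 mg/kg or intravenously at 2 mg/kg. Blood taken from the saphenous vein for plasma. Drug levels measured by LC-MS-MS, with parameters derived by noncompartmental analysis.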

A short description of data set [3]: Subacute toxicity in SPF Kunming mouse assessed as induction of death at 1000 mg/kg, po administered for 14 days and measured on day 14. The settings on record: in vivo, 336 h, time 14 day. In kind it is organism-based. In a few lines: as §1
The target of data set [4] is Poly [ADP-ribose] polymerase 1 (Homo sapiens, UniProt P09874). Put plainly: Inhibition of PARP-1 in human SKOV3 cells assessed as decrease in MCM6 protein expression level at 2.5 to 10 uM incubated for 48 hrs by western blot analysis. The settings on record: SK-OV-3, dose 2.5-10 µM. In kind it is cell-based. In a few lines:
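SK-OV-3 cells were grown in McCOY's 5A, seeded in 6-well plates and treated for 48 h. Lysate proteins were separated by 8-15 % SDS-PAGE and transferred to PVDF membranes. Membranes were blocked in 5 % nonfat milk, probed with primary antibody overnight at 4 °C and with HRP secondary antibody for 1 h at room temperature, then detected by enhanced chemiluminescence. Images are representative of 3 independent experiments.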

For data set [5], the system named is SK-OV-3. Description: Induction of apoptosis in human SKOV3 cells assessed as increase in Bax expression at 2.5 to 10 uM incubated for 48 hrs by western blot analysis. In kind it is functional, cell-based. The conditions noted are these: dose 2.5-10 µM. For orientation: Immunoblotting shows a protein as a band on a membrane.

Poly [ADP-ribose] polymerase 1, sequence (P09874 whole entry): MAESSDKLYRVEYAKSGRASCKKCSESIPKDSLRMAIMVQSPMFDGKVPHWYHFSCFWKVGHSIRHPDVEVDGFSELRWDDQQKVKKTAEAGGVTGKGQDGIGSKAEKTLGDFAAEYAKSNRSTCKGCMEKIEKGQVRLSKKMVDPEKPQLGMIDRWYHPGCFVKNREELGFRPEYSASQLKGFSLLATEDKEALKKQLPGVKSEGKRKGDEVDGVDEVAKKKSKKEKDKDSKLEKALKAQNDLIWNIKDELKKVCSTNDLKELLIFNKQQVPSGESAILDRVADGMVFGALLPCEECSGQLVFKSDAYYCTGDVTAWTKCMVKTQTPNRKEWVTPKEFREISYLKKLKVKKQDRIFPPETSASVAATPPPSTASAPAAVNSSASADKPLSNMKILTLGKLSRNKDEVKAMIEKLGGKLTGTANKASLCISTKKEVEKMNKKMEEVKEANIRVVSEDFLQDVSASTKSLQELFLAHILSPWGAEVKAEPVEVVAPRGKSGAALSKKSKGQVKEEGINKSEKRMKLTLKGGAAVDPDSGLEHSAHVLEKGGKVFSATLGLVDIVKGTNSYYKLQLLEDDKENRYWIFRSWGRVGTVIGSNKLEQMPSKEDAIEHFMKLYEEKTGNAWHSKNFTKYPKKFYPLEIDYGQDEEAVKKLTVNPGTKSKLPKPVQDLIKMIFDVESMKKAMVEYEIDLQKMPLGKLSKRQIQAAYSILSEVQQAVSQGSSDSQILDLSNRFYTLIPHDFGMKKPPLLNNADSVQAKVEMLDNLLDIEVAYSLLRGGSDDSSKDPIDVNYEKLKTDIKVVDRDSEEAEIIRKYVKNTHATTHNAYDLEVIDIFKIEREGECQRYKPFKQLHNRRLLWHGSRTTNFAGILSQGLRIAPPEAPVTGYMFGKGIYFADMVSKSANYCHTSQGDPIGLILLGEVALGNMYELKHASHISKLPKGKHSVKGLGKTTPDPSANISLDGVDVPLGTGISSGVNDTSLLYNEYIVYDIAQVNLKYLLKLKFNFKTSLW

As a reminder, the Cmax is the highest concentration seen after dosing. For `COc1cc(/C=N/NC(N)=S)c(Br)c(Br)c1OC`, the Activity entry in data set [1] and in data set [3] was “Non-Toxic” in each case. Also, the highest concentration (Cmax) in data set [2] amounted to 1250 nM. For the same molecule, in data set [4], the inhibition entry was “Active”. The outcome in data set [5] was Active.
